The target in series [1] is Fibroblast growth factor 1 (Homo sapiens, UniProt P05230). As to the kind of experiment: Binding affinity to FGF-1 by surface plasmon resonance assay. In outline: (§1)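 Solution-affinity SPR on heparin-coated CM4 chips. FGF-1 measured in HBS-EP (10 mM HEPES pH 7.4, 150 mM NaCl, 3.0 mM EDTA, 0.005% polysorbate 20); FGF-2 measured in HBS-EP with 300 mM NaCl. Kd is the average of at least duplicate measurements ± SD.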

Series [2] has as its target Fibroblast growth factor 2 (Homo sapiens, UniProt P09038). The series is described as follows: Binding affinity to FGF-2 by surface plasmon resonance assay. The essentials: as §1
(In general: Surface plasmon resonance follows binding to a sensor surface in real time, without labels.)

The test system of series [3] is HUVEC. The series is described as follows: Antiangiogenic activity in FGF1-stimulated HUVEC cells after 72 hrs by CellTiter assay. The format is functional, cell-based. The settings on record: Homo sapiens.
In series [4] the test system is HUVEC. The series is described as follows: Antiangiogenic activity in FGF2-stimulated HUVEC cells after 72 hrs by CellTiter assay. The format is functional, cell-based. Particulars: Homo sapiens.
Series [5] relates to HUVEC. As to the kind of experiment: Antiangiogenic activity in VEGF-stimulated HUVEC cells after 72 hrs by CellTiter assay. The series is classed as functional, cell-based. The settings on record: Homo sapiens.
Series [6] has as its system HMVEC. The series is described as follows: Antiangiogenic activity in FGF1-stimulated HMVEC cells after 72 hrs by CellTiter assay. The series is classed as functional, cell-based. The settings on record: Homo sapiens.
Series [7] deals with HMVEC. As to the kind of experiment: Antiangiogenic activity in FGF2-stimulated HMVEC cells after 72 hrs by CellTiter assay. The series is classed as functional, cell-based. The settings on record: Homo sapiens.
The subject of series [8] is HMVEC. As to the kind of experiment: Antiangiogenic activity in VEGF-stimulated HMVEC cells after 72 hrs by CellTiter assay. The format is functional, cell-based. Particulars: Homo sapiens.
Series [9] concerns Plasma. As to the kind of experiment: Anticoagulant activity in pooled human plasma assessed as activated partial thromboplastin time at 0.1 mg/ml. The format is ADME, cell-free. In outline:
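APTT of pooled normal human plasma measured with compound at 0–100 μg/mL in PBS on a ball coagulameter, using unfractionated heparin as the reference. Normal range 26–36 s; coefficient of variation 2% at 36 s and 5–7% at 90 s or above. Values are the mean of two determinations.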

Series [10] concerns Plasma. The series is described as follows: Anticoagulant activity in pooled human plasma assessed as prolongation of the recalcification time at 0.1 mg/ml by Heptest assay. The series is classed as ADME, cell-free. The essentials: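 Heptest clotting time in pooled normal human plasma; normal range 13–20 s. Values are the mean of two determinations.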
The target in series [11] is Vascular endothelial growth factor A (Homo sapiens) (UniProt P15692). The series is described as follows: Binding affinity to VEGF by surface plasmon resonance assay.
For series [12], the target named is T1, Heparanase (Homo sapiens, UniProt Q9Y251).
T1 sequence (Q9Y251 whole entry): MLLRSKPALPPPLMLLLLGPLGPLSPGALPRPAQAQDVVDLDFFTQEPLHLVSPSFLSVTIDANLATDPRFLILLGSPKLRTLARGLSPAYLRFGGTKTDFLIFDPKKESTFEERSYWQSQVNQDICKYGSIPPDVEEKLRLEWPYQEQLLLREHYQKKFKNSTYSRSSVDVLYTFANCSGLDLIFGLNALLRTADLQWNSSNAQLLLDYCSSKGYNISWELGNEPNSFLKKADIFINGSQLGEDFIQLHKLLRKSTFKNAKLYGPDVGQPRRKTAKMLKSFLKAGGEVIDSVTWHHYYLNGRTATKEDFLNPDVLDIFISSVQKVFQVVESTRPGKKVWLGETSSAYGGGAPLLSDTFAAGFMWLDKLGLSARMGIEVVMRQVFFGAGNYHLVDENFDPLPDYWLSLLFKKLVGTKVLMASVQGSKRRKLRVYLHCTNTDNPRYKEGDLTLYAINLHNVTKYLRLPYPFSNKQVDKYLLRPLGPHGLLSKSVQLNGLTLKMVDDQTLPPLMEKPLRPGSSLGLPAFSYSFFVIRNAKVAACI
The series is described as follows: Inhibition of human recombinant heparanase after 2 to 24 hrs by WST1 dye based fondaparinux assay. (In general: Tetrazolium dyes change colour on reduction, which living cells bring about.)

Activity calls are given as the source filed them. No cut-off for these calls is given here.

As a reminder, the Kd is the concentration at which binding is half-saturated. A low value points to a tighter complex. By IC50 is commonly meant the point on the concentration scale where inhibition reaches its midpoint. A high value points to weaker potency in that assay. For orientation: Ki means a dissociation constant, usually derived from enzyme kinetics or from competition with a known ligand.

Fibroblast growth factor 2, sequence (P09038 143-288 limits assumed): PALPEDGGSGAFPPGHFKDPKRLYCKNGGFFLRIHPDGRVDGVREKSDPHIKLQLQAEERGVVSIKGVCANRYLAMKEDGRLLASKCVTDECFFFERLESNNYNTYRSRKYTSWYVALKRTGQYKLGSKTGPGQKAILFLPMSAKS
Fibroblast growth factor 1, sequence (P05230 whole entry): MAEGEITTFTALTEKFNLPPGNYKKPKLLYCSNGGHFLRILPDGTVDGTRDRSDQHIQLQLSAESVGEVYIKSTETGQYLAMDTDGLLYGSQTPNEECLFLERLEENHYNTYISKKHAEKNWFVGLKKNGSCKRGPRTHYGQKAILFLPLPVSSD

With `CC(C)CCC[C@@H](C)[C@H]1CC[C@H]2[C@@H]3CC[C@H]4C[C@@H](O[C@@H]5O[C@H](COS(=O)(=O)[O-])[C@@H](O[C@@H]6O[C@H](COS(=O)(=O)[O-])[C@@H](OS(=O)(=O)[O-])[C@H](OS(=O)(=O)[O-])[C@H]6OS(=O)(=O)[O-])[C@H](OS(=O)(=O)[O-])[C@H]5OS(=O)(=O)[O-])CC[C@]4(C)[C@H]3CC[C@]12C.[Na+].[Na+].[Na+].[Na+].[Na+].[Na+].[Na+]`, the Kd came out at 0.87 µM in series [1], 2 µM in [2] and 1.35 µM in series [11]. The figures for the half-maximal inhibitory concentration (IC50) in series [3], in [4] and in series [5] were 6 µM, 5.6 µM and 5.6 µM, respectively. Also, the result in [6], in series [7] and in series [8] was Active. Besides, the APTT in [9] is on record as 38.8 s. Further, in [10], the Time is 25.3 s.
As to `CC(=O)O[C@H]1C[C@H]2[C@@H](CC[C@H]3C[C@@H](OS(=O)(=O)[O-])CC[C@@]32C)[C@@H]2CC[C@H]([C@H](C)CCC(=O)N[C@@H]3O[C@H](COS(=O)(=O)[O-])[C@@H](O[C@H]4O[C@H](COS(=O)(=O)[O-])[C@@H](O[C@H]5O[C@H](COS(=O)(=O)[O-])[C@@H](O[C@H]6O[C@H](COS(=O)(=O)[O-])[C@@H](OS(=O)(=O)[O-])[C@H](OS(=O)(=O)[O-])[C@H]6OS(=O)(=O)[O-])[C@H](OS(=O)(=O)[O-])[C@H]5OS(=O)(=O)[O-])[C@H](OS(=O)(=O)[O-])[C@H]4OS(=O)(=O)[O-])[C@H](OS(=O)(=O)[O-])[C@H]3OS(=O)(=O)[O-])[C@@]12C.[Na+].[Na+].[Na+].[Na+].[Na+].[Na+].[Na+].[Na+].[Na+].[Na+].[Na+].[Na+].[Na+].[Na+]`, the results for the Kd in series [1], in [2] and in series [11] were 0.00125 µM, 0.05 µM and 0.00795 µM, respectively. For the same compound, in series [12], the Ki was 0.02 µM. Moreover, the IC50 in series [3], in series [4] and in [5] was over 50 µM throughout. For the same compound, the result in [6], in series [7] and in series [8] was Active. Further, in series [9], the APTT is on record as 41 s. In addition, in [10], the Time is listed as 26.8 s.
Regarding `CCCCCCCCCCCCCCCCCC(=O)NCCCO[C@@H]1O[C@H](COS(=O)(=O)[O-])[C@@H](O[C@H]2O[C@H](COS(=O)(=O)[O-])[C@@H](O[C@H]3O[C@H](COS(=O)(=O)[O-])[C@@H](OS(=O)(=O)[O-])[C@H](OS(=O)(=O)[O-])[C@H]3OS(=O)(=O)[O-])[C@H](OS(=O)(=O)[O-])[C@H]2OS(=O)(=O)[O-])[C@H](OS(=O)(=O)[O-])[C@H]1OS(=O)(=O)[O-].[Na+].[Na+].[Na+].[Na+].[Na+].[Na+].[Na+].[Na+].[Na+].[Na+]`, the result in series [6], in [7] and in [8] was Active. Further, the APTT in series [9] came to 51.1 s. In addition, in series [10], the Time was found to be 24.9 s. Also, the Kd in [11] was 0.38 µM.
As for `CC(C)CCC[C@@H](C)[C@H]1CC[C@H]2[C@@H]3CC[C@H]4C[C@@H](O[C@H]5O[C@H](COS(=O)(=O)[O-])[C@@H](OS(=O)(=O)[O-])[C@H](OS(=O)(=O)[O-])[C@@H]5O[C@H]5O[C@H](COS(=O)(=O)[O-])[C@@H](OS(=O)(=O)[O-])[C@H](O[C@H]6O[C@H](COS(=O)(=O)[O-])[C@@H](OS(=O)(=O)[O-])[C@H](OS(=O)(=O)[O-])[C@@H]6OS(=O)(=O)[O-])[C@@H]5OS(=O)(=O)[O-])CC[C@]4(C)[C@H]3CC[C@]12C.[Na+].[Na+].[Na+].[Na+].[Na+].[Na+].[Na+].[Na+].[Na+].[Na+]`, the Kd came to 0.0185 µM in [1], 0.631 µM in series [2] and 0.319 µM in series [11]. The Ki in [12] amounted to 0.0064 µM. For the same compound, the IC50 worked out at 4.4 µM in [3], 2.27 µM in series [4] and 1 µM in [5]. The result in [6], in series [7] and in [8] was Active. For the same compound, in series [9], the APTT came to 50.7 s. Besides, the Time in series [10] came to 27.3 s.
`CC(C)CCC[C@@H](C)[C@H]1CC[C@H]2[C@@H]3CC[C@H]4C[C@@H](O[C@H]5O[C@H](COS(=O)(=O)[O-])[C@@H](OS(=O)(=O)[O-])[C@H](OS(=O)(=O)[O-])[C@@H]5O[C@H]5O[C@H](COS(=O)(=O)[O-])[C@@H](OS(=O)(=O)[O-])[C@H](OS(=O)(=O)[O-])[C@@H]5OS(=O)(=O)[O-])CC[C@]4(C)[C@H]3CC[C@]12C.[Na+].[Na+].[Na+].[Na+].[Na+].[Na+].[Na+]`: the IC50 in series [3] is over 10 µM; in series [4], 2.22 µM; in series [5], 1.8 µM. Further, the result in series [6], in [7] and in series [8] was Active. For the same compound, in series [9], the APTT was 40.6 s. In series [10], the Time was 25.5 s. This compound also showed a Kd in [11] of 1.3 µM.
Regarding `CC(C)CCC[C@@H](C)[C@H]1CC[C@H]2[C@@H]3CC[C@H]4C[C@@H](OCc5cn([C@@H]6O[C@H](COS(=O)(=O)[O-])[C@@H](O[C@H]7O[C@H](COS(=O)(=O)[O-])[C@@H](OS(=O)(=O)[O-])[C@H](OS(=O)(=O)[O-])[C@H]7OS(=O)(=O)[O-])[C@H](OS(=O)(=O)[O-])[C@H]6OS(=O)(=O)[O-])nn5)CC[C@]4(C)[C@H]3CC[C@]12C.[Na+].[Na+].[Na+].[Na+].[Na+].[Na+].[Na+]`, the IC50 in series [3] is 4.1 µM; in series [4], 4.17 µM; in series [5], 1.13 µM. In addition, the outcome in [6], in series [7] and in [8] was Active. Moreover, the APTT in series [9] is 40.3 s. Besides, in [10], the Time worked out at 26.7 s. In addition, the Kd in series [11] turned out to be 1.93 µM.
In the case of `CC(C)CCC[C@@H](C)[C@H]1CC[C@H]2[C@@H]3CC[C@H]4C[C@@H](O[C@H]5O[C@H](COS(=O)(=O)[O-])[C@@H](OS(=O)(=O)[O-])[C@H](OS(=O)(=O)[O-])[C@@H]5OS(=O)(=O)[O-])CC[C@]4(C)[C@H]3CC[C@]12C.[Na+].[Na+].[Na+].[Na+]`, the figures for the Kd in series [2] and in series [11] were over 3 µM and 3 µM, respectively. Further, the IC50 in series [3] was 2.2 µM; in series [4] it was 2.9 µM; in series [5] it was 2.24 µM. Further, the outcome in [6], in [7] and in series [8] was Active. Further, in series [9], the APTT is listed as 36.1 s. In addition, the Time in series [10] came to 23.9 s.
On to `CC(C)CCC[C@@H](C)[C@H]1CC[C@H]2[C@@H]3CC[C@H]4C[C@@H](O[C@@H]5O[C@H](COS(=O)(=O)[O-])[C@@H](O[C@H]6O[C@H](COS(=O)(=O)[O-])[C@@H](OS(=O)(=O)[O-])[C@H](OS(=O)(=O)[O-])[C@H]6OS(=O)(=O)[O-])[C@H](OS(=O)(=O)[O-])[C@H]5OS(=O)(=O)[O-])CC[C@]4(C)[C@H]3CC[C@]12C.[Na+].[Na+].[Na+].[Na+].[Na+].[Na+].[Na+]`, for which the Kd worked out at 0.56 µM in series [1], 2.2 µM in [2] and 1.2 µM in [11]. In addition, the IC50 in series [3] is 4 µM; in series [4], over 10 µM; in [5], 5.2 µM. The outcome in series [6], in series [7] and in [8] was Active. In addition, the APTT in series [9] was 38.6 s. The Time in series [10] is reported as 23.9 s.

Source of the values: ChEMBL document CHEMBL2057149 (J Med Chem, 2012).
